Activity calls are given as the source filed them.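 Rule for the calls: active = compounds cutting phorbol ester driven platelet P-selectin display by over 50% in every run; inconclusive = over 50% in some runs but not others; inactive = 50% or less in every run.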
Test system: human washed platelets, PMA-induced P-selectin, flow cytometry
Experiment: inhibitors of PMA-stimulated platelet P-selectin exposure, selectivity assay for platelet activation inhibitor project, cell-based, fluorescence, flow cytometry, platelets (AID 2509)
Conditions: at 30 µM; hits give high values
Summary of the method: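 Assay system: Platelets, PMA-induced surface P-selectin expression | Probe or stimulus: 5 nM PMA | Dosing: Single compound dose of 30 µM | Timing: 20 min compound, 15 min PMA, 20 min antibody | Technique: Flow cytometry with PE-conjugated anti-P-selectin antibody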

SMILES | inhibition
Cc1ccc(-n2c(N)c(C#N)c(-c3ccccc3)c(C#N)c2=O)cc1 | 5.5% (inactive)
C/C(=N/NC(=O)C1CCCC1)c1ccc(NC(=O)C(F)(F)F)cc1 | 9.5% (inactive)

Reference: PubChem BioAssay AID2509 (Broad Institute, 2010)
